Laboratory results taken from ChEMBL document CHEMBL1122741, “Substituted 5,6-dihydrofuro[3,2-f]-1,2-benzisoxazole-6-carboxylic acids: high-ceiling diuretics with uricosuric activity” (J Med Chem, 1984).
Calls of active or inactive are those of the source. The calls are words filed in the database; no cut-off is given here.

Tested on: Mus musculus
Assay: Na+ excretion mequiv/kg in saline-loaded mice administered at a dose 30 […] perorally
Format: ADME, organism-based
Details: in vivo, po
How it was run: (§1)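 Saline-loaded male mice, 16-30 g. Compound po in 0.2% hydroxypropylmethylcellulose at 10 mL/kg, vehicle alone for controls, followed by 0.9% saline po at 3% of body weight. Doses were 0.3-250 mg/kg po. Five mice per metabolism cage, four cages per dose, pooled urine collected for 4 h. Na+ reported as mean ± SEM mequiv/kg; ANOVA with Duncan's test or unpaired t test against control.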

Na+ excretion [m equiv kg-1]	Compound
6.7	NS(=O)(=O)c1cc2c(cc1Cl)NCNS2(=O)=O [HYDROCHLOROTHIAZIDE]

Tested on: Mus musculus
Assay: ED6 (natriuretic potency) is the oral dose(mg/kg) required to produce an excretion of 6 milliequivalents of Na+per kilogram during 0-4 hr in male mice (Highest dose tested was 50 mg/kg)
Format: functional
Details: not given
How it was run: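 Male mice, 16-30 g, fed ad libitum beforehand. Compound in 0.2% hydroxypropylmethylcellulose given po at 10 mL/kg, then 0.9% saline po at 3% of body weight. Five mice pooled per metabolism cage, four cages per dose. Combined urine collected 0-4 h and assayed for Na+, K+, Cl-, uric acid as mequiv/kg per cage. ED6 from regression of Na+ against log dose.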

Compound	ED6 [mg/kg]
Cc1ccccc1-c1noc2c(Cl)c3c(cc12)CC(C(=O)O)O3 (stereo not given)	8.4
NS(=O)(=O)c1cc(C(=O)O)c(NCc2ccco2)cc1Cl [FUROSEMIDE]	5
O=C(O)C1Cc2cc3c(-c4ccccc4F)noc3c(Br)c2O1 (stereo not given)	9.9
OCC1Cc2cc3c(-c4ccccc4F)noc3c(Cl)c2O1 (stereo not given)	30
O=C(O)C1Cc2cc3c(-c4ccc(F)cc4)noc3c(Cl)c2O1 (stereo not given)	66
NC(=O)C1Cc2cc3c(-c4ccccc4F)noc3c(Cl)c2O1 (stereo not given)	39
CC(C)Cc1noc2c(Cl)c3c(cc12)CC(C(=O)O)O3 (stereo not given)	0.47
CC1(c2ccccc2)Cc2cc(OCC(=O)O)c(Cl)c(Cl)c2C1=O (stereo not given) [INDACRINONE]	4.4
Cc1c2c(cc3c(-c4ccccc4F)noc13)CC(C(=O)O)O2 (stereo not given)	7.25
O=C(O)C1Cc2cc3c(-c4ccccc4F)noc3cc2O1 (stereo not given)	100
O=C(O)C1Cc2cc3c(-c4ccccc4)noc3c(Cl)c2O1 (stereo not given)	55
CCc1noc2c(Cl)c3c(cc12)CC(C(=O)O)O3 (stereo not given)	6.8

Tested on: Mus musculus
Assay: Na+ excretion mequiv/kg in saline-loaded mice administered at a dose 10 […] perorally
Format: ADME, organism-based
Details: in vivo, po
How it was run: as §1

Na+ excretion [m equiv kg-1]	Compound
8	CC1(c2ccccc2)Cc2cc(OCC(=O)O)c(Cl)c(Cl)c2C1=O (stereo not given) [INDACRINONE]

Tested on: Rattus norvegicus
Assay: ED2(natriuretic potency) is the oral dose(mg/kg) required to produce an excretion of 2 milliequivalents of Na+per kilogram during 0-4 hr in female rats (Highest dose tested was 100 mg/kg)
Format: functional
Details: not given
How it was run: (§2)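 Female Sprague-Dawley rats, 175-225 g, on sucrose and water for 18 h, given 5 mg DOCA sc 2 h before dosing. Compound in 0.2% methylcellulose given by gavage at 2 mL/kg, then a 30 mL/kg load of 0.34% NaCl/0.69% KCl. Individual metabolism cages, urine collected 0-4 h for Na+, K+, Cl-. Two-stage two-dose screen at 2 rats/dose, then at least four doses at 4 rats/dose. ED2 taken from regression of Na+ excretion against log dose.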

Compound	ED2 [mg/kg]
Cc1ccccc1-c1noc2c(Cl)c3c(cc12)CC(C(=O)O)O3 (stereo not given)	14.3
NS(=O)(=O)c1cc(C(=O)O)c(NCc2ccco2)cc1Cl [FUROSEMIDE]	9.5
O=C(O)C1Cc2cc3c(-c4ccccc4F)noc3c(Br)c2O1 (stereo not given)	117.5
O=C(O)C1Cc2cc3c(-c4ccc(F)cc4)noc3c(Cl)c2O1 (stereo not given)	7.3
CC(C)Cc1noc2c(Cl)c3c(cc12)CC(C(=O)O)O3 (stereo not given)	0.23
CC1(c2ccccc2)Cc2cc(OCC(=O)O)c(Cl)c(Cl)c2C1=O (stereo not given) [INDACRINONE]	5.2
Cc1c2c(cc3c(-c4ccccc4F)noc13)CC(C(=O)O)O2 (stereo not given)	>100
O=C(O)C1Cc2cc3c(-c4ccccc4)noc3c(Cl)c2O1 (stereo not given)	27.3
CCc1noc2c(Cl)c3c(cc12)CC(C(=O)O)O3 (stereo not given)	3.8

Species on record: Canis familiaris
Assay: urate excreted in 4 female dogs during 0-6 hr
Format: ADME, organism-based, Canis lupus familiaris
Details: dog, in vivo
How it was run: (§3)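 Conscious female dogs dosed at 3 mg/kg po, except one reference at 10 mg/kg, one dose per dog. Urine collected to 6 h and centrifuged; heparinized venous plasma taken at each collection. Na+ and urate measured by standard methods, mean ± SEM over 0-6 h. Compared with vehicle by ANOVA/Duncan's test or unpaired t test.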

Excretion [mg/kg]	Compound
0.71	CC1(c2ccccc2)Cc2cc(OCC(=O)O)c(Cl)c(Cl)c2C1=O (stereo not given) [INDACRINONE]

Tested on: not listed separately
Assay: urate excreted in 4 Cebus monkey''s during 0-6 hr
Format: ADME
Details: in vivo
How it was run: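 Male and female Cebus monkeys, 4-6 per group, fasted for 6 h after dosing, water ad libitum. 20 mg/kg in 0.2% hydroxypropylmethylcellulose at 1.0 mL/kg by nasogastric tube, then water load of 5% body weight. Urine collected in metabolism pans at 2, 6 and 24 h and assayed for uric acid. Urate in mg/kg over 0-6 h, mean ± SEM.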

Excretion [mg/kg]	Compound
4.03	NS(=O)(=O)c1cc(C(=O)O)c(NCc2ccco2)cc1Cl [FUROSEMIDE]
9.53	CC1(c2ccccc2)Cc2cc(OCC(=O)O)c(Cl)c(Cl)c2C1=O (stereo not given) [INDACRINONE]

Tested on: Canis familiaris
Assay: Na+ excretion mequiv /kg in conscious female dogs administered perorally during 0-6 hr
Format: ADME, organism-based, Canis lupus familiaris
Details: dog, in vivo, po
How it was run: as §3

Na+ excretion [m equiv kg-1]	Compound
5.23	NS(=O)(=O)c1cc(C(=O)O)c(NCc2ccco2)cc1Cl [FUROSEMIDE]

Tested on: Mus musculus
Assay: Na+ excretion mequiv /kg in saline-loaded mice administered at a dose 10 […] perorally
Format: ADME, organism-based
Details: in vivo, po
How it was run: as §1

Na+ excretion [m equiv kg-1]	Compound
7.9	NS(=O)(=O)c1cc(C(=O)O)c(NCc2ccco2)cc1Cl [FUROSEMIDE]

Tested on: Mus musculus
Assay: Na+ excretion mequiv /kg in saline-loaded mice administered at a dose 50 […] perorally
Format: ADME, organism-based
Details: in vivo, po
How it was run: as §1

Na+ excretion [m equiv kg-1]	Compound
11.5	NS(=O)(=O)c1cc(C(=O)O)c(NCc2ccco2)cc1Cl [FUROSEMIDE]

Tested on: Canis familiaris
Assay: Na+ excretion mequiv/kg in 4 conscious female dogs administered perorally during 0-6 hr
Format: ADME, organism-based, Canis lupus familiaris
Details: dog, in vivo, po
How it was run: as §3

Na+ excretion [m equiv kg-1]	Compound
1.44	CC1(c2ccccc2)Cc2cc(OCC(=O)O)c(Cl)c(Cl)c2C1=O (stereo not given) [INDACRINONE]

Tested on: Mus musculus
Assay: Na+ excretion mequiv/kg in 4 saline-loaded mice administered at a dose 50 […] perorally
Format: ADME, organism-based
Details: in vivo, po
How it was run: as §1

Na+ excretion [m equiv kg-1]	Compound
12.6	CC1(c2ccccc2)Cc2cc(OCC(=O)O)c(Cl)c(Cl)c2C1=O (stereo not given) [INDACRINONE]

Tested on: Canis familiaris
Assay: ED5(natriuretic potency) is the oral dose(mg/kg) required to produce an excretion of 5 milliequivalents of Na+per kilogram during 0-6 hr in female dogs (Highest dose tested was 30 mg/kg)
Format: functional, Canis lupus familiaris
Details: not given
How it was run: (§4)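 Female dogs, conscious, one oral dose per dog per experiment. Urine collected and centrifuged; venous plasma drawn at each collection time. Samples assayed for Na+, K+, Cl-, urate and glucose by standard methods. Cumulative Na+ output expressed as mequiv/kg over 6 h, at least two dogs/dose. ED5 read from regression of Na+ excretion against log dose.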

Compound	ED5 [mg/kg]
NS(=O)(=O)c1cc(C(=O)O)c(NCc2ccco2)cc1Cl [FUROSEMIDE]	3.5
OCC1Cc2cc3c(-c4ccccc4F)noc3c(Cl)c2O1 (stereo not given)	21
CC1(c2ccccc2)Cc2cc(OCC(=O)O)c(Cl)c(Cl)c2C1=O (stereo not given) [INDACRINONE]	7.64
Cc1c2c(cc3c(-c4ccccc4F)noc13)CC(C(=O)O)O2 (stereo not given)	0.79
O=C(O)C1Cc2cc3c(-c4ccccc4)noc3c(Cl)c2O1 (stereo not given)	13.5

Tested on: Mus musculus
Assay: Na+ excretion mequiv /kg in saline-loaded mice administered at a dose 2 […] perorally
Format: ADME, organism-based
Details: in vivo, po
How it was run: as §1

Na+ excretion [m equiv kg-1]	Compound
3.7	NS(=O)(=O)c1cc(C(=O)O)c(NCc2ccco2)cc1Cl [FUROSEMIDE]

Tested on: Mus musculus
Assay: Na+ excretion mequiv/kg in saline-loaded mice administered at a dose 2 […] perorally
Format: ADME, organism-based
Details: in vivo, po
How it was run: as §1

Na+ excretion [m equiv kg-1]	Compound
4	CC1(c2ccccc2)Cc2cc(OCC(=O)O)c(Cl)c(Cl)c2C1=O (stereo not given) [INDACRINONE]

Tested on: Rattus norvegicus
Assay: ED2(natriuretic potency) is the oral dose(mg/kg) required to produce an excretion of 2 milliequivalents of Na+per kilogram during 0-4 hr in female rats (Highest dose tested was 100 mg/kg); Inactive
Format: functional, organism-based
Set-up: dose 100 mg/kg
Details: not given
How it was run: as §2

Compound	ED2
OCC1Cc2cc3c(-c4ccccc4F)noc3c(Cl)c2O1 (stereo not given)	inactive
NC(=O)C1Cc2cc3c(-c4ccccc4F)noc3c(Cl)c2O1 (stereo not given)	inactive
O=C(O)C1Cc2cc3c(-c4ccccc4F)noc3cc2O1 (stereo not given)	inactive

Species on record: Canis familiaris
Assay: urate excreted in female dogs during 0-6 hr
Format: ADME, organism-based, Canis lupus familiaris
Details: dog, in vivo
How it was run: as §3

Excretion [mg/kg]	Compound
0.7	NS(=O)(=O)c1cc(C(=O)O)c(NCc2ccco2)cc1Cl [FUROSEMIDE]

Tested on: Canis familiaris
Assay: ED5(natriuretic potency) is the oral dose(mg/kg) required to produce an excretion of 5 milliequivalents of Na+per kilogram during 0-6 hr in female dogs (Highest dose tested was 30 mg/kg); Inactive
Format: functional, organism-based
Set-up: dose 30 mg/kg
Details: Canis lupus familiaris
How it was run: as §4

Compound	ED5
CC(C)Cc1noc2c(Cl)c3c(cc12)CC(C(=O)O)O3 (stereo not given)	inactive
CCc1noc2c(Cl)c3c(cc12)CC(C(=O)O)O3 (stereo not given)	inactive

Tested on: Mus musculus
Assay: Na+ excretion mequiv/kg in saline-loaded mice administered at a dose 3 […] perorally
Format: ADME, organism-based
Details: in vivo, po
How it was run: as §1

Na+ excretion [m equiv kg-1]	Compound
4.5	NS(=O)(=O)c1cc2c(cc1Cl)NCNS2(=O)=O [HYDROCHLOROTHIAZIDE]
